Read-outs that look alike come from different tables or passages of the source.
Tests used:
[1] = MAD phase pharmacokinetics; type: in vivo, human; conditions: for Cmax / concentration at 11 day / concentration at 12 day / concentration at 13 day / concentration at 14 day / Tmax / AUC / concentration at 1 day: human, plasma, oral; for Cmax: C max; for concentration at 11 day / concentration at 12 day / concentration at 13 day / concentration at 14 day / concentration at 1 day: C trough; for concentration at 11 day: day 11; for concentration at 12 day: day 12; for concentration at 13 day: day 13; for AUC: AUC τ
Method in brief: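 MAD phase, 2–15 mg q.d. oral for 14 days. Plasma was sampled predose daily and 15 min–48 h on days 1 and 14. Urine was pooled over 24 h on days 1 and 14. One CSF sample was taken 3 h postdose on day 7 (10 mg cohort). All matrices were assayed by validated LC-MS/MS. Derived: Cmax, Tmax, t1/2, AUCτ, Ctrough, peak-to-trough ratio, accumulation ratios, and CSF/plasma ratio corrected for protein binding. Results reported as geometric means (95% CI) and medians.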

[2] = dogs, preclinical experiments, cited from earlier work
[3] = 2 mg, GeoMean, MAD 2 mg q.d., day 14
[4] = 2 mg, Median, MAD 2 mg q.d., day 14
[5] = 5 mg, GeoMean, MAD 5 mg q.d., day 1
[6] = 5 mg, GeoMean, MAD 5 mg q.d., day 14
[7] = 5 mg, Median, MAD 5 mg q.d., day 1
[8] = 5 mg, Median, MAD 5 mg q.d., day 14
[9] = 10 mg, GeoMean, MAD 10 mg q.d., day 1
[10] = 10 mg, GeoMean, MAD 10 mg q.d., day 14
[11] = 10 mg, Median, MAD 10 mg q.d., day 1
[12] = 10 mg, Median, MAD 10 mg q.d., day 14
[13] = 15 mg, GeoMean, MAD 15 mg q.d., day 1
[14] = 15 mg, GeoMean, MAD 15 mg q.d., day 14
[15] = 15 mg, Median, MAD 15 mg q.d., day 1
[16] = 15 mg, Median, MAD 15 mg q.d., day 14

For `Fc1ccccc1Cc1nc(-c2nc(C(F)(F)F)n[nH]2)cn2ccnc12` [zagociguat, 8‐(2‐fluorobenzyl)‐6‐(3‐(trifluoromethyl)‐1H‐1,2,4‐triazol‐5‐yl)imidazo[1,2‐a]pyrazine], which Cmax [1, 3] is on record?
The Cmax was 0.88 µg/mL.

What about the Cmax ([1]; 2 mg, Median, MAD 2 mg q.d., day 1) of the same compound?
Its Cmax is 0.268 µg/mL.

What about the Cmax [1, 4] of the same compound?
Its Cmax is 0.888 µg/mL.

And the concentration at 11 day ([1]; 2 mg, GeoMean, MAD 2 mg q.d.)?
The concentration at 11 day was 0.587 µg/mL.

And the concentration at 12 day ([1]; 2 mg, GeoMean, MAD 2 mg q.d.)?
Its concentration at 12 day is 0.593 µg/mL.

And the concentration at 13 day ([1]; 2 mg, GeoMean, MAD 2 mg q.d.)?
The concentration at 13 day was 0.616 µg/mL.

And the concentration at 14 day [1, 3]?
The concentration at 14 day was 0.624 µg/mL.

What about the concentration at 11 day ([1]; 2 mg, Median, MAD 2 mg q.d.) of the same compound?
The concentration at 11 day was 0.579 µg/mL.

What about the concentration at 12 day ([1]; 2 mg, Median, MAD 2 mg q.d.) of the same compound?
The concentration at 12 day was 0.584 µg/mL.

And the concentration at 13 day ([1]; 2 mg, Median, MAD 2 mg q.d.)?
The concentration at 13 day was 0.61 µg/mL.

And the concentration at 14 day [1, 4]?
The concentration at 14 day was 0.632 µg/mL.

And the Tmax ([1]; 2 mg, T max, Median, MAD 2 mg q.d., day 1)?
Its Tmax is 1 h.

And the Tmax ([1]; 2 mg, T max, Median, MAD 2 mg q.d., day 14)?
The Tmax was 1 h.

And the AUC [1, 5]?
Its AUC is 11 µg·h/mL.

What about the AUC [1, 6] of the same compound?
The AUC was 42.1 µg·h/mL.

What about the AUC [1, 7] of the same compound?
Its AUC is 11.5 µg·h/mL.

What about the AUC [1, 8] of the same compound?
The AUC was 43.9 µg·h/mL.

And the Cmax [1, 5]?
Its Cmax is 0.602 µg/mL.

And the Cmax [1, 6]?
Its Cmax is 2.08 µg/mL.

And the Cmax [1, 7]?
The Cmax was 0.597 µg/mL.

What about the Cmax [1, 8] of the same compound?
The Cmax was 2.23 µg/mL.

And the concentration at 1 day [1, 5]?
The concentration at 1 day was 0.389 µg/mL.

And the concentration at 11 day ([1]; 5 mg, GeoMean, MAD 5 mg q.d.)?
Its concentration at 11 day is 1.48 µg/mL.

What about the concentration at 12 day ([1]; 5 mg, GeoMean, MAD 5 mg q.d.) of the same compound?
The concentration at 12 day was 1.5 µg/mL.

What about the concentration at 13 day ([1]; 5 mg, GeoMean, MAD 5 mg q.d.) of the same compound?
The concentration at 13 day was 1.51 µg/mL.

What about the concentration at 14 day [1, 6] of the same compound?
Its concentration at 14 day is 1.54 µg/mL.

And the concentration at 1 day [1, 7]?
The concentration at 1 day was 0.411 µg/mL.

And the concentration at 11 day ([1]; 5 mg, Median, MAD 5 mg q.d.)?
Its concentration at 11 day is 1.54 µg/mL.

And the concentration at 12 day ([1]; 5 mg, Median, MAD 5 mg q.d.)?
The concentration at 12 day was 1.57 µg/mL.

And the concentration at 13 day ([1]; 5 mg, Median, MAD 5 mg q.d.)?
Its concentration at 13 day is 1.58 µg/mL.

And the concentration at 14 day [1, 8]?
Its concentration at 14 day is 1.64 µg/mL.

What about the Tmax ([1]; 5 mg, T max, Median, MAD 5 mg q.d., day 1) of the same compound?
Its Tmax is 2 h.

What about the Tmax ([1]; 5 mg, T max, Median, MAD 5 mg q.d., day 14) of the same compound?
Its Tmax is 3 h.

What about the AUC [1, 9] of the same compound?
The AUC was 20.1 µg·h/mL.

What about the AUC [1, 10] of the same compound?
The AUC was 76.8 µg·h/mL.

What about the AUC [1, 11] of the same compound?
The AUC was 21.5 µg·h/mL.

And the AUC [1, 12]?
Its AUC is 82.1 µg·h/mL.

What about the Cmax [1, 9] of the same compound?
Its Cmax is 1.07 µg/mL.

And the Cmax [1, 10]?
Its Cmax is 3.91 µg/mL.

What about the Cmax [1, 11] of the same compound?
Its Cmax is 1.14 µg/mL.

What about the Cmax [1, 12] of the same compound?
The Cmax was 4.05 µg/mL.

And the concentration at 1 day [1, 9]?
Its concentration at 1 day is 0.751 µg/mL.

And the concentration at 11 day ([1]; 10 mg, GeoMean, MAD 10 mg q.d.)?
The concentration at 11 day was 2.76 µg/mL.

And the concentration at 12 day ([1]; 10 mg, GeoMean, MAD 10 mg q.d.)?
The concentration at 12 day was 2.91 µg/mL.

What about the concentration at 13 day ([1]; 10 mg, GeoMean, MAD 10 mg q.d.) of the same compound?
Its concentration at 13 day is 2.84 µg/mL.

And the concentration at 14 day [1, 10]?
The concentration at 14 day was 2.85 µg/mL.

And the concentration at 1 day [1, 11]?
The concentration at 1 day was 0.751 µg/mL.

What about the concentration at 11 day ([1]; 10 mg, Median, MAD 10 mg q.d.) of the same compound?
Its concentration at 11 day is 3.09 µg/mL.

What about the concentration at 12 day ([1]; 10 mg, Median, MAD 10 mg q.d.) of the same compound?
Its concentration at 12 day is 3.24 µg/mL.

And the concentration at 13 day ([1]; 10 mg, Median, MAD 10 mg q.d.)?
The concentration at 13 day was 3.19 µg/mL.

What about the concentration at 14 day [1, 12] of the same compound?
Its concentration at 14 day is 2.82 µg/mL.

And the Tmax ([1]; 10 mg, T max, Median, MAD 10 mg q.d., day 1)?
The Tmax was 3 h.

And the Tmax ([1]; 10 mg, T max, Median, MAD 10 mg q.d., day 14)?
Its Tmax is 2.2 h.

What about the AUC [1, 13] of the same compound?
The AUC was 31.3 µg·h/mL.

What about the AUC [1, 14] of the same compound?
Its AUC is 116 µg·h/mL.

What about the AUC [1, 15] of the same compound?
Its AUC is 30.1 µg·h/mL.

What about the AUC [1, 16] of the same compound?
The AUC was 112 µg·h/mL.

And the Cmax [1, 13]?
The Cmax was 1.62 µg/mL.

And the Cmax [1, 14]?
Its Cmax is 5.85 µg/mL.

And the Cmax [1, 15]?
The Cmax was 1.53 µg/mL.

And the Cmax [1, 16]?
The Cmax was 5.8 µg/mL.

What about the Tmax ([1]; 15 mg, T max, Median, MAD 15 mg q.d., day 1) of the same compound?
Its Tmax is 3 h.

What about the Tmax ([1]; 15 mg, T max, Median, MAD 15 mg q.d., day 14) of the same compound?
Its Tmax is 3.5 h.

What about the Tmax ([1]; Median observed T max, range, MAD all doses, days 1 and 14) of the same compound?
Its Tmax is 1 to 3.5 h.

And the Drug accumulation ([1]; treatment period of 14 days)?
The Drug accumulation was “moderate drug accumulation”.

And the CSF/free plasma ratio ([2]; 1 h after oral 1 mg/kg)?
The CSF/free plasma ratio was 0.45.

And the CSF/free plasma ratio ([2]; 2 h after oral 1 mg/kg)?
The CSF/free plasma ratio was 0.32.

What about the CSF/free plasma ratio ([2]; 4 h after oral 1 mg/kg) of the same compound?
The CSF/free plasma ratio was 0.3.

What about the CSF/free plasma ratio ([2]; 8 h after oral 1 mg/kg) of the same compound?
The CSF/free plasma ratio was 0.28.

From PMC10432884 (Clinical and Translational Science, 2023)
